The source of these data is ChEMBL document CHEMBL3046951, “Volatile constituents from the leaves of Callicarpa japonica Thunb. and their antibacterial activities” (2004).

What all share (assay type): functional
One assay deals with Listeria monocytogenes. Put plainly: Antimicrobial activity against Listeria monocytogenes ATCC 19111 assessed as growth inhibition rate at 11.64 mg/l after 72 hr by spectrophotometry. As to conditions: ATCC 19111, 72 h, read-out: GI. In outline:
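L. monocytogenes was grown at 30 °C in tryptic soy broth, subcultured for 18 h, and exposed to pure volatile compounds (>95% purity). Growth was followed by Bioscreen C optical density every 24 h for 72 h against a 10% Tween 80 control.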

The next assay has as its system Vibrio parahaemolyticus. Put plainly: Antimicrobial activity against Vibrio parahaemolyticus ATCC 33844 assessed as growth inhibition rate at 11.64 mg/l after 72 hr by spectrophotometry. As to conditions: ATCC 33844, 72 h, read-out: GI.
Another assay concerns Salmonella typhimurium. Nature of the assay: Antimicrobial activity against Salmonella enterica subsp. enterica serovar Typhimurium ATCC 14028 assessed as growth inhibition rate at 11.64 mg/l after 72 hr by spectrophotometry. As to conditions: ATCC 14028, 72 h, read-out: GI. In outline:
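Salmonella Typhimurium ATCC 14028 grown in nutrient broth at 30 °C, precultured 24 h, then subcultured 1:100 for 18 h before testing. Single volatile compounds (>95% pure) were added. OD was read every 24 h over 72 h in a Bioscreen C, with 10% Tween 80 as the comparison control.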

In the next assay the test system is Escherichia coli. Nature of the assay: Antimicrobial activity against Escherichia coli O157:H7 ATCC 43894 assessed as growth inhibition rate at 11.64 mg/l after 72 hr by spectrophotometry. As to conditions: O157:H7 ATCC 43894, 72 h, read-out: GI.
A further assay relates to Staphylococcus aureus. Nature of the assay: Antimicrobial activity against Staphylococcus aureus ATCC 25923 assessed as growth inhibition rate at 11.64 mg/l after 72 hr by spectrophotometry. As to conditions: ATCC 25923, 72 h, read-out: GI.
A further assay concerns Bacillus cereus. Nature of the assay: Antimicrobial activity against Bacillus cereus ATCC 11778 assessed as growth inhibition rate at 11.64 mg/l after 72 hr by spectrophotometry. As to conditions: ATCC 11778, 72 h, read-out: GI. The essentials:
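Pure volatile compounds (purity >95%; one at 90%) were tested against B. cereus ATCC 11778. The strain was grown at 30 °C in nutrient broth for 24 h, then subcultured for 18 h. Optical density was read in a Bioscreen C every 24 h for 72 h, with 10% Tween 80 as the control.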

As for `CC1=C[C@@H]2C(=C(C)CC[C@H]2C(C)C)CC1`, the inhibition of growth at 11.64 µg/mL in the assay on Listeria monocytogenes is 15.7%; in the assay with Vibrio parahaemolyticus, 32.5%; in the assay on Salmonella typhimurium it was 4.3%; in the assay on Escherichia coli, 9.5%; in the assay on Staphylococcus aureus, 26.3%; in the assay with Bacillus cereus, 20.3%.
